Runt-CBFb FRET: inhibitors of human RUNX1 Runt domain binding to CBFb. Q01196+Q13951. Cerulean-Runt/Venus-CBFb FRET ratio 530/480, 1 h. inhibition, % at 20 µM. 220,000 tested, 0.46% active;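 active means inhibition over about 50% at 20 µM in the single-dose screen, limit read from the data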
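Measured by: fluorescence energy transfer, 422 nm excitation, 530/480 nm emission; Assay system: Cerulean-Runt domain; Medium: Tris pH 7.5 buffer with BSA; Measure: loss of energy transfer signal; Controls: 5 µM unlabeled CBFb as full-inhibition high control; Incubation: protein complex preformed 1 h, compound exposure 1 h, room temperature, dark.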
MEX-5 binding: C. elegans MEX-5 TCR-2 RNA binding activity; 300,000 tested, 0.38% active; MEX-5/FITC-TCR2 RNA binding, fluorescence polarization; hits give low values; activity score (negative = inhibition of binding), % at 10 µM;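 active means inhibition past about -25% in most replicates, and total fluorescence under double the plate's negative control median, limit read from the data; inconclusive means replicates evenly split on the limit, or fluorescence at least double controls; inactive means too little inhibition in most replicates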
Target sequence (Q9XUB2 whole entry, looked up): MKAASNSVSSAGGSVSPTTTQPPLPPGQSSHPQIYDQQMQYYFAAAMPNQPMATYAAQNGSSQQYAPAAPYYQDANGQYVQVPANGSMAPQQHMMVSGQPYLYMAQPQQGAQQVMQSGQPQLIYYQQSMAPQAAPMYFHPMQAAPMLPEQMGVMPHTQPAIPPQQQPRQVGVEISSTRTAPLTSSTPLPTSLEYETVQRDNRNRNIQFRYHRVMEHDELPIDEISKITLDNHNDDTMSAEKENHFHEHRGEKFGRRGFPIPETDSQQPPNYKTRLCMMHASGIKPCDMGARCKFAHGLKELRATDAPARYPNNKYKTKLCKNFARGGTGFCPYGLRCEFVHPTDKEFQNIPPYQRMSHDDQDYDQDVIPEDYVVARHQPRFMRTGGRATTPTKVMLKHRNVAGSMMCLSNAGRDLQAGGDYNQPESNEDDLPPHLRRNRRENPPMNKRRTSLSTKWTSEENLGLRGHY
RanGTP-Impb inh: inhibitors of RanGTP-importin-beta interaction, primary screen, biochemical, FRET, CFP-Ran, YFP-importin-beta, homogeneous. AID 2216. 300,000 tested, 1.1% active. cell-free CFP-Ran/YFP-importin-beta FRET ratio. inhibition, % (concentration not given with the values);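 active means more than half of the replicate wells show a fall in the fluorescence ratio signal beyond about 16%, limit read from the data, passing the limit was not always enough; inconclusive means exactly half of the replicate wells pass the set limit; inactive means fewer than half of replicates pass the limit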
proKLK7 act: activates the human kallikrein-7 zymogen; purified proKLK7, EDANS-DABCYL substrate fluorescence; 100% is mature enzyme control, 0% vehicle; P49862; activation, % at 7 µM; 370,000 tested, 0.9% active; AID 652039;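 active means activation above the mean of all tested compounds plus 3 SD, computed per campaign excluding outliers beyond control limits, cut at about 13% in these data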
Target sequence (P49862 whole entry, looked up): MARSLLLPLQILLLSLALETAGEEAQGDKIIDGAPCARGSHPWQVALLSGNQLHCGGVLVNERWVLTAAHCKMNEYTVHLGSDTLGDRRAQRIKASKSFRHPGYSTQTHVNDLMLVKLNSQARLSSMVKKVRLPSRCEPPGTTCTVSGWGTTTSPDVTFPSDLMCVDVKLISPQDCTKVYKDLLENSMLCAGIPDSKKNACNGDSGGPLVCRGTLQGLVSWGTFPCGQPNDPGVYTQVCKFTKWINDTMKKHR
Runt-SMMHC FRET: Runt domain-CBFb-SMMHC interaction inhibition. 220,000 tested, 0.74% active. inhibition, % at 20 µM. AID 1434. Q01196+Q13951. Cerulean-Runt/Venus-CBFb-SMMHC FRET ratio 530/480, 1 h;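 active means mean inhibition across duplicate retests at 20 µM reaching about 50%, limit read from the data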;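 further: inhibitors lower the FRET ratio by blocking Runt binding to CBFb-SMMHC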
KLK7 act conf: proKLK7 activation, confirmation; purified proKLK7, EDANS-DABCYL substrate fluorescence; scaled: vehicle 0, mature enzyme 100; activation, % at 7 µM; 3,200 tested, 68% active; shares compounds with proKLK7 act; AID 686949;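 active means activation, as change over the incubation, above the mean of all tested compounds plus 3 SD, cut at about 13% in these data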
EDANS interfere: fluorescence interference counter-screen for KLK7 activators | shares compounds with proKLK7 act | EDANS-DABCYL substrate fluorescence interference, no enzyme, 4 h; solvent 0%, active enzyme control 100% | activation, % at 7 µM | 3,200 tested, 80% active;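 active means activation above the all-compound mean plus 3 SD, ignoring values outside control-based bounds, cut at about 4.8% in these data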;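 further: value is the 4 h activation minus the activation read at time zero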
EDANS interf: counter-screen for kallikrein-7 activators: EDANS-DABCYL interference, dose response. shares compounds with proKLK7 act. EDANS-DABCYL peptide fluorescence interference, no enzyme. EC50, µM. 250 tested, 20% active;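 active means compounds that raise the fluorescence signal in this interference counterscreen, with EC50 at or below 10 µM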;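 further: intact quenched peptide substrate alone read at 355 nm excitation and 520 nm emission; signal is fluorescence gain from T0 to T4 after four hours at room temperature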
A number is an active result; – = inactive; ? = inconclusive; · = not tested or not shown. Only some compounds are listed: those with a hit (about 2.1% of all), similar ones and a draw of the others.

SMILES | Runt-CBFb FRET | MEX-5 binding | RanGTP-Impb inh | proKLK7 act | Runt-SMMHC FRET | KLK7 act conf | EDANS interfere | others
Clc1ccccc1NN=Cc1ccccn1 | · | · | · | – | · | · | ·
CCOC(=O)C1=C(C)OC(N)=C(C#N)C1c1cc(OC)c2c(c1)OCO2 (centres undefined) | – | – | – | – | – | · | ·
Cc1cc(=O)oc2c(O)c(O)ccc12 | · | · | · | – | · | · | ·
COCCCN1C(=O)C(CC(=O)NC2CCCCC2)CC(C(=O)N2CCCCCC2)=C1C (centres undefined) | · | · | · | 83 | · | – | –
O=C(Nc1ccccc1)Nc1sccc1-c1nc2ccccc2s1 | – | – | – | 35 | – | – | –
COc1cc2cc(C(=O)N3CCN(Cc4ccc5c(c4)OCO5)CC3)c(=O)oc2cc1OC | – | – | – | 61 | 55 | 68 | 73
CC(=O)c1ccc(-c2cc(C(C)=O)c3n(c2=O)CCC3)cc1 | · | · | · | 44 | · | 61 | 74
Cc1cc(C)c2[nH]c(=O)c(CN(CC3CCCO3)C(=S)Nc3ccccc3)cc2c1 (centres undefined) | – | – | – | – | – | · | ·
Nc1cccc2[nH]c(=O)c3ccccc3c12 | · | · | · | 20.4 | · | 21.1 | 21.1
C=CCNc1sc(C(=O)c2ccc(C)cc2)c(N)c1C#N | – | – | – | 186 | – | 22 | 15 | EDANS interf=–
O=S(=O)(Nc1cccc(-c2cn3cccnc3n2)c1)c1ccccc1 | – | – | – | 70 | – | 15 | 18
CC(C)N1CCc2c(sc(NC(=O)c3nc4ccccc4s3)c2C(N)=O)C1 | – | – | – | – | – | · | ·
CCOc1nc(N=C(N)N)nc2c(C)cccc12 | – | – | – | 21.5 | – | – | 17.2
COc1cc(-c2ccc3oc(-c4cccc(C)c4)c(C#CC4(O)CCCCC4)c3c2)cc(OC)c1OC | · | · | · | 83 | · | – | –
CCOc1ccc(-c2csc(NC(=O)CSC3=NC(=O)CN3C(C)=O)n2)c2ccccc12 | – | – | ? | – | – | · | ·
CCCN(CCC)CCNC(=O)CCC(=O)Nc1ccc2nc(N3CCOCC3)cc(C)c2c1 | · | – | – | 57 | · | 153 | 144
COc1ccc(NC(=O)C[C@H]2C(=O)N(c3ccccc3)C[C@@H]2C)cc1 | · | · | · | – | · | · | ·
COc1cc2c(cc1OC)/C(=C/C#N)NC(C)(C)C2 | – | – | – | 19 | – | – | 14
Cc1ccc(NC(=O)c2cc(S(=O)(=O)N3CCCCC3)ccc2N2CCOCC2)c(C)c1 | · | · | · | – | · | · | ·
Cc1ccc(-c2nc3sc(C(N)=O)c(N)c3c3c2CCCC3)cc1 | – | – | – | – | – | · | ·
CCOC(=O)c1nc2nc(-c3cccs3)cc(C(F)(F)F)n2n1 | – | – | – | 62 | – | 65 | 62
N#CCSc1ccc2nc(-c3ccccc3)cn2n1 | · | – | – | 16 | · | 32 | 32
Cc1ccc(NC(=O)C2CC(=O)N(c3ccc4c5c(cccc35)CC4)C2)cc1 (centres undefined) | – | – | – | – | – | · | ·
COCCNc1oc(-c2ccc(Cl)cc2)nc1C#N | – | – | – | 22 | – | 13 | 12
COc1ccccc1-c1c(C(F)(F)F)oc2c(CN(C)C)c(O)ccc2c1=O | · | – | – | – | · | · | ·
SMILES | Runt-CBFb FRET | MEX-5 binding | RanGTP-Impb inh | proKLK7 act | Runt-SMMHC FRET | KLK7 act conf | EDANS interfere | others
CCC(C)c1ccc(S(=O)(=O)N2CCN(C(C)C(=O)NC3CCCC3)CC2)cc1 (centres undefined) | · | · | · | – | · | · | ·
CCNC(=O)c1cc2c(c(-c3cccc(-c4cccnc4)c3)n1)[C@H](CCO)N(S(C)(=O)=O)C2 | · | · | · | – | · | · | ·
Cc1ccc2nc(-c3ccc(SCC(=O)Nc4nnc(C)s4)nc3)[nH]c2c1 | – | – | – | 14 | – | – | 6.0
CCC(c1nnnn1Cc1ccc(F)cc1)N(CCCO)Cc1cc2cc3c(cc2[nH]c1=O)OCO3 (centres undefined) | – | – | – | 26 | – | – | –
Cc1onc(-c2c(F)cccc2Cl)c1C(=O)OCC(=O)N(C)c1ccccc1 | · | · | · | – | · | · | ·
COc1cc(Cn2c3ccc(NC(=O)CCc4cccnc4)cc3c(=O)n2C)ccc1F | · | · | · | 16 | · | – | 7.6
O=C(c1nc2nc(-c3cccs3)cc(C(F)(F)F)n2n1)N1CCN(Cc2ccccc2)CC1 | – | – | – | 26 | – | – | –
N=c1c(S(=O)(=O)c2ccc(Br)cc2)cc2c(=O)n3ccccc3nc2n1CCN1CCOCC1 | · | · | · | – | · | · | ·
O=C(OCc1cn(Cc2ccccc2)nn1)N1CCCC1 | · | · | · | – | · | · | ·
O=c1c(-c2cc3ccccc3[nH]2)nc2ccccc2n1C(CCc1ccccc1)c1nc2ccccc2[nH]1 (centres undefined) | · | · | · | – | · | · | ·
O=C(COC(=O)c1cc(Cl)ccc1O)NNC(=O)c1ccc([N+](=O)[O-])cc1 | · | – | – | 99 | · | 160 | 155
CC(C)=CCn1c2ccc(NC(=S)NC3CC3)cc2c(=O)n1C | · | · | · | 18 | · | 14 | 14
FC(F)(F)c1ccc2c(c1)NCC1CCCN21 (centres undefined) | – | – | – | 68 | – | 46 | 47
COc1cc(NC(=O)c2c(F)cccc2F)c(Cl)cc1Cl | – | – | – | 21 | – | 28 | 27
O=C(CSc1nc2ccccc2c(=O)n1CCCN1CCOCC1)c1c[nH]c2ccccc12 | – | – | – | – | – | · | ·
O=S1(=O)CC2c3ccccc3CN2CN1C1CCCC1 (centres undefined) | · | · | · | – | · | · | ·
COc1ccc(-c2ccc3nnc(SCC(=O)N4CCCC4)n3n2)cc1 | · | – | – | 15 | · | 17 | 13 | EDANS interf=–
Nc1ccc2c(c1)[nH]c(=O)c1ccccc12 | · | · | · | 38.5 | · | 48.8 | 46.9
COC(/C=C/Nc1ccc(OC)cc1)=C(C#N)C#N | – | – | – | – | – | · | ·
CC(=O)Oc1cc(OC(C)=O)c2c(=O)c(-c3ccc4c(c3)OCCCO4)c(C)oc2c1 | – | – | – | 29 | – | 169 | 137
Cn1cccc1/C=C1\SC(=O)N(c2ccc(O)cc2)C1=O | – | – | – | – | – | · | ·
CCc1cc(=O)oc2c3c(cc(OCC(=O)NCc4ccccn4)c12)OC(C)(C)CC3 | · | – | – | 20 | · | – | –
CCOC(=O)C1(C)CCN1C(=O)c1cccnc1Oc1ccccc1 (centres undefined) | · | · | · | – | · | · | ·
Fc1ccccc1-c1n[nH]c(=S)n1N=Cc1ccc(OCc2ccccc2)cc1 | · | · | · | – | · | · | ·
COc1cc2c(cc1OC)C1CCN3C(=O)CCC3N1CC2 (centres undefined) | · | · | · | 20 | · | 24 | 19 | EDANS interf=–
CCOc1ccc(/C=C2\N=C(c3cccs3)OC2=O)cc1OC | – | ? | – | · | – | · | ·
Cc1cc2cc3c(=O)[nH]c(=O)nc-3n(CC(O)C(O)C(O)CO)c2cc1C (centres undefined) | · | · | · | 48 | · | 61 | 71

Screening results deposited in PubChem BioAssay by several laboratories.
